Compound activity as filed in PubChem.
Only some compounds are listed: those with a hit (about 2% of all), similar ones and a draw of the others.
NR2E3 ag-1: NR2E3 (human) agonism; 320,000 compounds, 0.12% hits; Q9Y5X4; AID 2300; inhibition of corepressor binding, % at 4.78 µM; GST-NR2E3/biotin-RetCOR TR-FRET, 1536-well;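 active = percent inhibition above the cutoff of mean plus 3 SD of all tested compounds, set per screening campaign, cut at about 20% in these data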;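 also: 0% = DMSO wells and 100% = biotin wells as full block of FRET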
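Assay system: NR2E3–RetCOR corepressor complex. Quantity: 1.35 nM GST-NR2E3. Buffer or medium: pH 7.5 Tris-based buffer. Reagent: biotinylated RetCOR corepressor at 7 nM final. Schedule: 5 h at 4 °C. Detection: TR-FRET, emission read at 617 and 671 nm. Replicates: one well per compound, singlicate testing.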
Neddylation inh: cullin neddylation inhibition; P61081+Q13564; TR-FRET cullin neddylation, biochemical; calls only at 25 µM; 360,000 compounds, 0.58% hits; in the data active = inhibition above about 36%
Target sequence (P61081 whole entry, looked up): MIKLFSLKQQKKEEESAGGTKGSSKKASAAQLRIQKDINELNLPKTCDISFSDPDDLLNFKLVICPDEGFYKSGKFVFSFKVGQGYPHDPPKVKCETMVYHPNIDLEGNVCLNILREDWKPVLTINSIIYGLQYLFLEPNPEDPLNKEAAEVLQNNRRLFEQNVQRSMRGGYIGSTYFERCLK
Target sequence (Q13564 whole entry, looked up): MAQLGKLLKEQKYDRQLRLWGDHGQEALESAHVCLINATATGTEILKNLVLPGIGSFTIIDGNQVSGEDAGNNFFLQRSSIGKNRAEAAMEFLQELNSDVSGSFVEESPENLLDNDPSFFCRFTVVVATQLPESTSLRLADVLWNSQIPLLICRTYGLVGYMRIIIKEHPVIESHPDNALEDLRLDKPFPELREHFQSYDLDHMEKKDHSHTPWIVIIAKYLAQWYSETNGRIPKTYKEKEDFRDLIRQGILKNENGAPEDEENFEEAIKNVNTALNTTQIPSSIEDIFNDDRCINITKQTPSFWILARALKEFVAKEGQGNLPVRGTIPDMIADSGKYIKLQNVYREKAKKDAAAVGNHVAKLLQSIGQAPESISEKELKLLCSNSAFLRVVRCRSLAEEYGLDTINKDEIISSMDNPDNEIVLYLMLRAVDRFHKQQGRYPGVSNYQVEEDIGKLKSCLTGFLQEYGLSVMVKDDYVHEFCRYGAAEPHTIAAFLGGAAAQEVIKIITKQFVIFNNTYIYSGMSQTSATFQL
PG9 binder: binds the HIV-1 gp120 antibody PG9; 360,000 compounds, 0.43% hits; AID 624416; TR-FRET gp120-PG9 antibody binding; inhibition, % at 6.7 µM; in the data active = inhibition above about 8.5%
NR2E3 ag-2: agonists of human NR2E3 nuclear receptor. inhibition of corepressor binding, % at 3.98 µM. CHO-S Gal4-NCOR/VP16-NR2E3 two-hybrid, luciferase. AID 602229. 360,000 compounds, 0.35% hits. Q9Y5X4;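 active = inhibition above the mean of all tested compounds plus 3 SD, cut at about 70% in these data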;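 also: 0% = DMSO with NR2E3 transfected cells and 100% = cells lacking NR2E3 construct; higher means lower luciferase signal from less NR2E3 corepressor binding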
NR1D1 modulator: modulators of human Rev-erb alpha DNA binding; 370,000 compounds, 0.79% hits; activity, % at 10 µM; Rev-erbα–FITC-DNA binding, fluorescence polarization, 90 min; AID 1259318;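 active = activity above about 14%, limit read from the data; passing the limit was not always enough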;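 also: 0% = DMSO wells with 35 nM protein and 100% = DMSO wells with 750 nM protein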
NR2E3 ag confirm-1: NR2E3 (human) agonism, confirmation; shares compounds with NR2E3 ag-1; cell-free NR2E3 corepressor release, TR-FRET, 5 h; activation (reported as inhibition), % at 3.98 µM; 360 compounds, 39% hits; in the data active = activation above about 20%
PPARg-NCOR2 ctr: counter-screen for NR2E3 agonists: human PPARgamma-NCOR2 interaction agonists; AID 504787; TR-FRET PPARg-NCOR2 coregulator interaction, biochemical; shares compounds with NR2E3 ag-1; inhibition, % at 3.98 µM; 360 compounds, 45% hits; in the data active = inhibition above about 20%;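 also: 0% = DMSO vehicle and 100% = wells without protein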
NR2E3 ag confirm-2: confirmation of human NR2E3 agonists. 2,300 compounds, 51% hits. AID 624378. inhibition, % at 3.98 µM. shares compounds with NR2E3 ag-2. CHO-S mammalian two-hybrid NR2E3-NCOR, luciferase luminescence;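 active = average inhibition above a cutoff equal to the mean inhibition of all tested compounds plus one SD, cut at about 70% in these data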;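 also: 0% = DMSO in NR2E3 cells and 100% = DMSO in cells lacking NR2E3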
VP16 counter: reduces GAL4-VP16 reporter signal in NR2E3 counterscreen | inhibition, % at 3.98 µM | CHO-S GAL4-VP16 luciferase reporter, luminescence | AID 624379 | 2,300 compounds, 29% hits | shares compounds with NR2E3 ag-2;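 active = mean inhibition above a cutoff equal to the average over all tested compounds plus one standard deviation, cut at about 70% in these data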;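 also: luciferase from a UAS reporter driven by GAL4-VP16 transactivation; 0% = DMSO with VP16-transfected cells and 100% = DMSO with cells lacking VP16; higher means less reporter light so more repression of VP16 activity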
The depositor's hits bear a star; i = inactive; · = no result shown; + = active, no number.

SMILES	NR2E3 ag-1	Neddylation inh	PG9 binder	NR2E3 ag-2	NR1D1 modulator	NR2E3 ag confirm-2	VP16 counter	others
CN1C2CCC1/C(=C/c1ccccn1)C(=O)/C2=C\c1ccccn1	4	i	-1	88*	-1	100*	26
O=c1c2ccccc2[nH]c(=S)n1-c1ccc(Br)cc1	36*	i	4	-20	19	·	·	NR2E3 ag confirm-1=-7;PPARg-NCOR2 ctr=-4
O=C1NC(=O)C2(Cc3ccccc3N3CCCC32)C(=O)N1c1cccc(Cl)c1 (stereo unspecified)	2	i	-1	-21	1	·	·
CCOC(=O)CC[C@@H]1CC[C@]2(CCCN(Cc3ccccn3)C2)O1	·	·	·	·	-4	·	·
Cn1nc(-c2ccc(OCC(=O)N3CCN(Cc4ccccc4)CC3)cc2)c2ccccc2c1=O	-5	i	-2	71*	2	68	59
Cn1ncnc2c(=O)n(C)c(=O)nc1-2	32*	i	·	104*	·	98*	97*	NR2E3 ag confirm-1=36*;PPARg-NCOR2 ctr=66*
S=P(c1ccccc1)(c1ccccc1)c1c[n+](Cc2ccccc2)c2ccccn12	·	·	·	·	8	·	·
C[C@H]1C[C@@H](C)C(=O)[C@@H]([C@H](O)CC2CC(=O)NC(=O)C2)C1	0	i	1	101*	4	100*	94*
Cn1cc(P(=S)(c2ccccc2)c2ccccc2)c2ccccc21	·	·	·	·	4	·	·
Cc1ccc(-c2cc(-c3ccccc3)cc(-c3ccccc3)[n+]2-c2ccccc2)cc1	2	i	0	15	0	·	·
COc1ccc(C[C@H]2NC[C@H](O)[C@H]2OC(C)=O)cc1	1	i	1	104*	5	99*	99*
O=C(NC1CN2CCC1CC2)c1cc(-c2ccc(Cl)cc2)nc2ccccc12 (stereo unspecified)	·	·	·	·	-5	·	·
Cc1nc2ccccc2c(=O)n1/N=C/c1cc(Br)cc(Br)c1O	1	+	-4	-17	-9	·	·
CN(C)c1ccc(-[n+]2c(-c3ccccc3)cc(-c3ccccc3)cc2-c2ccccc2)cc1	·	i	1	51	1	96*	65
O=c1[nH]sc2cc(F)ccc12	·	i	3	50	3	18	-10
CC(C)(C)n1nnnc1C1CN=C(c2ccccc2)c2ccccc2N1 (stereo unspecified)	·	·	·	·	-1	·	·
Cc1cccc(N2C(=O)NC(=O)/C(=C/c3cc4c(cc3[N+](=O)[O-])OCO4)C2=O)c1	-4	+	-2	-9	2	·	·
Cc1ccc(-c2cc(-c3ccc(C)cc3)[n+](-c3ccccc3)c(-c3ccc(C)cc3)c2)cc1	2	+	·	100*	·	100*	96*
Cc1ccccc1-n1c(CF)nc2ccc(N)cc2c1=O	·	·	·	·	-1	·	·
COc1ccc(CCn2c(O)c(C=Nc3ccc(NC(C)=O)cc3)c(=O)[nH]c2=O)cc1OC	-7	·	1	7	-1	·	·
O=c1[nH]c(=S)[nH]c(O)c1N=Nc1ccc2c(c1)OCO2	-8	i	-16	-12	7	·	·
CN1C[C@H](C(=O)N[C@]2(C)C[C@@]3(O)C4CCCN4C(=O)[C@H](Cc4ccccc4)N3C2=O)C=C2c3cccc4[nH]cc(c34)C[C@H]21 (stereo partly specified)	·	·	·	·	5	·	·
Oc1cc(Cl)c(Cl)c(Cl)c1Cl	·	i	-1	74*	4	66	75*
COC(C)(C)CCC[C@H](C)C/C=C/C(C)=C/C(=O)OC(C)C	·	·	·	·	-8	·	·
CCCCn1c(NC(=O)c2ccc(Br)o2)c(C(=O)OCC)c2nc3ccccc3nc21	30*	·	-2	-9	-5	·	·
SMILES	NR2E3 ag-1	Neddylation inh	PG9 binder	NR2E3 ag-2	NR1D1 modulator	NR2E3 ag confirm-2	VP16 counter	others
C[C@H]1[C@H](OC(=O)CCC(=O)NCc2ccc(C(=O)O)cc2)O[C@@H]2O[C@@]3(C)CC[C@H]4[C@H](C)CC[C@@H]1C24OO3	-2	i	·	93*	·	·	·
COC(=O)C1C(c2ccccc2)CC2CCC1N2C (stereo unspecified)	·	·	0	·	0	·	·
CCN(CC)C(=O)c1ccc(NC(=O)c2cccc(S(=O)(=O)N3CCN(Cc4ccccc4)CC3)c2)cc1	-2	i	-2	57	-1	54	52
Cn1c2ccccc2c2c(C(=O)N3CCC4(CC3)OCCO4)cn(C3CCCC3)c(=O)c21	5	i	-1	-14	-5	·	·
C[C@@H]1CNCCN1c1ccc(N2CC[C@@H](O)C2)c(C#N)c1	·	·	0	·	-6	·	·
CC(=O)OCC12CC(OC(=O)CC(C)C)C(C)=CC1OC1C(O)C(OC(C)=O)C2(C)C12CO2 (stereo unspecified)	·	i	0	101*	0	100*	99*
CC(=O)O[C@H]1C[C@H](O[C@H]2[C@@H](O)C[C@H](O[C@H]3[C@@H](O)C[C@H](O[C@H]4CC[C@@]5(C)C(CCC6C5C[C@@H](O)[C@]5(C)[C@@H](C7=CC(=O)OC7)CC[C@]65O)C4)O[C@@H]3C)O[C@@H]2C)O[C@H](C)[C@H]1O[C@@H]1O[C@H](CO)[C@@H](O)[C@H](O)[C@H]1O (stereo partly specified)	·	·	·	·	0	·	·
C[N+]1(C)C2CC(OC(=O)[C@@H](CO)c3ccccc3)CC1C1OC12 (stereo partly specified)	·	·	·	·	-5	·	·
CC[C@@H]1C[C@H]2CC[C@H](O2)[C@H](C)C(=O)O[C@@H](C)C[C@@H]2CC[C@@H](O2)[C@@H](C)C(=O)O[C@H](C)C[C@H]2CC[C@H](O2)[C@H](C)C(=O)O[C@@H](C)C[C@@H]2CC[C@@H](O2)[C@@H](C)C(=O)O1	·	·	1	·	-4	·	·
Cc1ccc(N2C(=O)NC(=O)/C(=C/c3ccoc3)C2=O)cc1	·	+	1	-21	-30	·	·
CCC(=NCC1CCCO1)c1c(O)n(Cc2ccccc2)c(=O)[nH]c1=O (stereo unspecified)	-1	i	-1	19	-4	·	·
N#CC1c2ccccc2-n2nncc2CN1Cc1cc(Cl)cc(Cl)c1 (stereo unspecified)	·	i	1	88*	1	79*	71*
CCc1ccc2c(CN3CC=C(c4ccccc4)CC3)cc(=O)oc2c1	0	i	0	-14	0	·	·
COc1cccc(C(=O)NCCN2CCC3(CC2)C(=O)NCN3c2ccccc2)c1	·	·	2	·	1	·	·
C[C@H]1CCC/C=C/[C@@H]2C[C@H](O)C[C@H]2[C@@H](O)/C=C/C(=O)O1	·	i	-2	86*	-7	98*	64
CC1CC(C)CC(C)C(O)C(C#N)=CC=CCC(C2CCCC2C(=O)O)OC(=O)CC(O)C(C)C1 (stereo unspecified)	·	i	1	102*	-7	101*	100*
